According to ChEMBL document CHEMBL1152768, “4-Benzyloxy-gamma-sultone derivatives: discovery of a novel family of non-nucleoside inhibitors of human cytomegalovirus and varicella zoster virus” (J Med Chem, 2009):
The source made the active and inactive calls. No cut-off for these calls is given here.

Legend:
[1] = tested on: Human alphaherpesvirus 3; experiment: Antiviral activity against thymidine kinase expressing Varicella zoster virus Oka infected in human HEL cells assessed reduction in viral plaque formation; assay type: functional, organism-based; details: Human alphaherpesvirus 3, Oka
Summary of the method: (§1)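 Confluent HEL cell monolayers were inoculated with VZV at 20 PFU per well. Residual virus was removed after 2 h, and compound was added at varying concentrations, in duplicate.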

[2] = tested on: Human betaherpesvirus 5; experiment: Antiviral activity against HCMV AD169 infected in human HEL cells assessed inhibition of virus-induced cytopathicity after 7 days postinfection; assay type: functional, organism-based; details: Human betaherpesvirus 5, AD169, HEL, 168 h
Summary of the method: (§2)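 HEL fibroblasts were infected at 100 PFU. After 2 h, residual virus was removed and medium with test compound was added at several concentrations, in duplicate. Cells were incubated 7 days at 37 °C, fixed with ethanol and stained with Giemsa.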

[3] = Cytotoxicity against human HEL cells assessed as reduction of growth after 3 days; assay type: cell-based
Summary of the method: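 HEL cells were seeded at 5 × 10³ cells/well and grown 24 h before compound was added at different concentrations. After 3 days at 37 °C, cells were counted with a Coulter counter. CC50, the concentration halving growth relative to untreated controls, was read from plots of cell number (% of control) against concentration.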

[4] = tested on: Human alphaherpesvirus 3; experiment: Antiviral activity against thymidine kinase deficient Varicella zoster virus 07/1 infected in human HEL cells assessed reduction in viral plaque formation; assay type: functional, organism-based; details: Human alphaherpesvirus 3, HEL; summary of the method: as §1
[5] = Therapeutic index, ratio of CC50 for human HEL cells to EC50 for Human cytomegalovirus; assay type: cell-based; details: read-out: Ratio CC50/EC50
Summary of the method: (§3)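 Index calculated as CC50 (HEL cell growth, 3 days, Coulter count) divided by EC50 from the HEL-cell antiviral assays: HCMV cytopathicity at 7 days for line 18, VZV plaque reduction at 5 days for line 19.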

[6] = Cytotoxicity against human HEL cells assessed as morphological alteration after 3 days; assay type: cell-based
Summary of the method: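 HEL cultures were examined under the microscope. MCC was recorded as the compound concentration causing a microscopically detectable alteration of normal cell morphology.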

[7] = tested on: Human betaherpesvirus 5; experiment: Antiviral activity against HCMV Davis infected in human HEL cells assessed inhibition of virus-induced cytopathicity after 7 days postinfection; assay type: functional, organism-based; details: Human betaherpesvirus 5, Davis, 168 h; summary of the method: as §2
[8] = Therapeutic index, ratio of CC50 for human HEL cells to EC50 for Varicella zoster virus; assay type: cell-based; details: read-out: Ratio CC50/EC50; summary of the method: as §3
[9] = tested on: Human alphaherpesvirus 3; experiment: Antiviral activity against Varicella zoster virus YS infected in human HEL cells assessed reduction in viral plaque formation; assay type: functional, organism-based; details: Human alphaherpesvirus 3, YS
[10] = tested on: Mammalian orthoreovirus 3; experiment: Antiviral activity against Reovirus 3 infected in african green monkey Vero cells; assay type: functional, organism-based
[11] = tested on: Sindbis virus; experiment: Antiviral activity against Sindbis virus infected in african green monkey Vero cells; assay type: functional, organism-based
[12] = tested on: Coxsackievirus B4; experiment: Antiviral activity against Coxsackievirus B4 infected in african green monkey Vero cells; assay type: functional, organism-based
[13] = tested on: Human alphaherpesvirus 1; experiment: Antiviral activity against HSV1 KOS infected in human HEL cells; assay type: functional, organism-based
[14] = tested on: Punta Toro virus; experiment: Antiviral activity against Punta Toro virus infected in african green monkey Vero cells; assay type: functional, organism-based
[15] = tested on: Vesicular stomatitis virus; experiment: Antiviral activity against VSV infected in human HEL cells; assay type: functional, organism-based
[16] = tested on: Vaccinia virus; experiment: Antiviral activity against Vaccinia virus infected in human HEL cells; assay type: functional, organism-based; details: Orthopoxvirus vaccinia
[17] = tested on: Coxsackievirus B4; experiment: Antiviral activity against Coxsackievirus B4 infected in human HeLa cells; assay type: functional, organism-based
[18] = tested on: Vesicular stomatitis virus; experiment: Antiviral activity against VSV infected in human HeLa cells; assay type: functional, organism-based
[19] = tested on: Human alphaherpesvirus 2; experiment: Antiviral activity against HSV2 infected in human HEL cells; assay type: functional, organism-based
[20] = tested on: Human alphaherpesvirus 1; experiment: Antiviral activity against acyclovir-resistant […]-deficient HSV1 infected in human HEL cells; assay type: functional, organism-based
[21] = tested on: Respiratory syncytial virus; experiment: Antiviral activity against RSV infected in human HeLa cells; assay type: functional, organism-based
[22] = tested on: Human betaherpesvirus 5; experiment: Antiviral activity against acyclovir-resistant HCMV AD169 clone 1 infected in HEL cells assessed as inhibition of virus-induced cytopathicity; assay type: functional, organism-based; details: Human betaherpesvirus 5, AD169, HEL
[23] = tested on: Human betaherpesvirus 5; experiment: Antiviral activity against HPMPA-resistant HCMV AD169 clone 2 mutant infected in HEL cells assessed as inhibition of virus-induced cytopathicity; assay type: functional, organism-based; details: Human betaherpesvirus 5, AD169, HEL
[24] = tested on: Human betaherpesvirus 5; experiment: Antiviral activity against ganciclovir-resistant HCMV AD169 clone 4 infected in HEL cells assessed as inhibition of virus-induced cytopathicity; assay type: functional, organism-based; details: Human betaherpesvirus 5, AD169, HEL
[25] = tested on: Human betaherpesvirus 5; experiment: Antiviral activity against wild type HCMV Davis infected in HEL cells assessed as inhibition of virus-induced cytopathicity; assay type: functional, organism-based; details: Human betaherpesvirus 5, Davis
Summary of the method: (§4)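 HEL fibroblast cultures infected at 100 PFU input. After 2 h, residual virus was removed and compound-containing medium was added at varying concentrations, in duplicate. Cells were incubated 7 days at 37 °C, ethanol-fixed and Giemsa-stained, and cytopathicity was scored microscopically.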

[26] = tested on: Human betaherpesvirus 5; experiment: Antiviral activity against wild type HCMV AD169 infected in HEL cells assessed as inhibition of virus-induced cytopathicity; assay type: functional, organism-based; details: Human betaherpesvirus 5, AD169, HEL; summary of the method: as §4
[27] = tested on: Human betaherpesvirus 5; experiment: Antiviral activity against foscarnet-resistant HCMV AD169 clone C infected in HEL cells assessed as inhibition of virus-induced cytopathicity; assay type: functional, organism-based; details: Human betaherpesvirus 5, AD169, HEL
[28] = tested on: Human betaherpesvirus 5; experiment: Antiviral activity against PMEDAP-resistant HCMV AD169 clone 4 infected in HEL cells assessed as inhibition of virus-induced cytopathicity; assay type: functional, organism-based; details: Human betaherpesvirus 5, AD169, HEL
[29] = tested on: Human betaherpesvirus 5; experiment: Antiviral activity against cidofovir HCMV AD169 clone 5 infected in human HEL cells assessed as inhibition of virus-induced cytopathicity; assay type: functional, organism-based; details: Human betaherpesvirus 5, AD169, HEL
[30] = tested on: Human respirovirus 3; experiment: Antiviral activity against Parainfluenza virus 3 infected in african green monkey Vero cells; assay type: functional, organism-based
[31] = tested on: Human alphaherpesvirus 3; experiment: Antiviral activity against Varicella zoster virus YSR infected in human HEL cells assessed reduction in viral plaque formation; assay type: functional, organism-based; details: Human alphaherpesvirus 3, YSR

O=S1(=O)C=C(OCc2ccccc2)C(Cc2ccccc2)(Cc2ccccc2)O1
EC50 [1]: > 5 µM
EC50 [2]: 50 µM
CC50 at 72 h [3]: 200 µM
EC50 [4]: 5 µM
selectivity ratio [5]: ≤ 4
MCC at 72 h [6]: 200 µM
EC50 [7]: > 50 µM
selectivity ratio [8]: ≤ 4

CCC1(Cc2ccccc2)OS(=O)(=O)C=C1OCc1ccccc1Cl (racemic)
EC50 [1]: 8.7 µM
EC50 [2]: > 4 µM
CC50 at 72 h [3]: 38 µM
EC50 [4]: 10 µM
MCC at 72 h [6]: ≥ 20 µM
EC50 [7]: > 4 µM
EC50 [9]: > 5 µM

CCC1(Cc2ccccc2)OS(=O)(=O)C=C1OCCc1ccccc1 (racemic)
Activity [10]: inactive
EC50 [1]: 5.7 µM
EC50 [2]: 6.9 µM
CC50 at 72 h [3]: 48 µM
EC50 [4]: 7.5 µM
Activity [11]: inactive
Activity [12]: inactive
Activity [13]: inactive
MCC at 72 h [6]: ≥ 20 µM
Activity [14]: inactive
Activity [15]: inactive
Activity [16]: inactive
EC50 [7]: 9.3 µM
Activity [17]: inactive
Activity [18]: inactive
Activity [19]: inactive
Activity [20]: inactive
Activity [21]: inactive

CCC1(Cc2ccccc2)OS(=O)(=O)C=C1OCc1ccc(Cl)cc1 (racemic)
Activity [10]: inactive
EC50 [1]: 7.6 µM
EC50 [2]: 10.4 µM
EC50 [22]: 1.1 µM
CC50 at 72 h [3]: > 200 µM
EC50 [4]: 5.7 µM
EC50 [23]: 9.9 µM
Activity [11]: inactive
EC50 [24]: 11 µM
Activity [12]: inactive
EC50 [25]: 11 µM
Activity [13]: inactive
MCC at 72 h [6]: ≥ 50 µM
Activity [14]: inactive
EC50 [26]: 11 µM
Activity [15]: inactive
Activity [16]: inactive
EC50 [7]: 9.7 µM
EC50 [9]: 10 µM
Activity [17]: inactive
Activity [18]: inactive
Activity [19]: inactive
Activity [20]: inactive
EC50 [27]: 9.6 µM
EC50 [28]: 12 µM
Activity [21]: inactive
EC50 [29]: 11 µM

CCC1(Cc2ccccc2)OS(=O)(=O)C=C1OCc1ccccc1 (racemic)
Activity [10]: inactive
EC50 [1]: 6.4 µM
EC50 [2]: 13 µM
CC50 at 72 h [3]: 200 µM
EC50 [4]: 5.6 µM
Activity [11]: inactive
Activity [30]: inactive
selectivity ratio [5]: ≥ 5
Activity [12]: inactive
Activity [13]: inactive
MCC at 72 h [6]: ≥ 50 µM
Activity [14]: inactive
Activity [15]: inactive
Activity [16]: inactive
EC50 [7]: 9.3 µM
EC50 [9]: 3.6 µM
Activity [17]: inactive
selectivity ratio [8]: ≥ 5
Activity [18]: inactive
Activity [19]: inactive
Activity [20]: inactive
Activity [21]: inactive

CCC1(Cc2ccccc2)OS(=O)(=O)C=C1OCc1ccc(F)cc1 (racemic)
EC50 [1]: 8.6 µM
EC50 [2]: 15 µM
CC50 at 72 h [3]: > 50 µM
EC50 [4]: 8.6 µM
MCC at 72 h [6]: ≥ 50 µM
EC50 [31]: 9.3 µM
EC50 [7]: 7 µM
EC50 [9]: 10.4 µM

CCC1(Cc2ccccc2)OS(=O)(=O)C=C1OCc1ccc(OC)cc1 (racemic)
Activity [10]: inactive
EC50 [1]: 120 µM
EC50 [2]: 200 µM
CC50 at 72 h [3]: > 200 µM
EC50 [4]: 106 µM
Activity [11]: inactive
Activity [12]: inactive
Activity [13]: inactive
MCC at 72 h [6]: ≥ 200 µM
Activity [14]: inactive
Activity [15]: inactive
Activity [16]: inactive
EC50 [7]: 142 µM
Activity [17]: inactive
Activity [18]: inactive
Activity [19]: inactive
Activity [20]: inactive
Activity [21]: inactive
